In ChEMBL document CHEMBL4732148 (Eur J Med Chem, 2021):
pIC50: −log10 of the molar value. Active and inactive are the calls of the source. The calls are words filed in the database; no cut-off is given here.

Key:
[1] = Cytotoxicity against human Huh-7 cells assessed as reduction in cell viability measured after 48 hrs by celltiter-glo assay; format: cell-based; settings: read-out: TC50
Hepatitis C virus [2] = assay: Antiviral activity against HCV infected in human Huh-7 cells assessed as reduction in viral replication measured after 48 hrs by luciferase reporter gene assay; format: functional, organism-based, Hepacivirus hominis; settings: Huh-7, 48 h
Method in brief: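 Replicon-bearing Huh7 cells seeded at 10,000/well and allowed to attach for 24 h at 37 °C. Triplicate biological wells then treated 48 h with compound in DMEM, 10% FBS, 0.5% DMSO final. Bright-Glo luminescence expressed relative to untreated cells. IC50 from a four-parameter logistic fit.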

[3] = Stability in pH 1 aqueous buffer assessed as parent compound remaining at 200 uM measured after 4 hrs by UV spectrophotometry; format: physicochemical; settings: read-out: Stabilty
Method in brief: (§1)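 Compound diluted to […] in aqueous buffers at pH 1.0, 2.0, 4.0, 6.0 or 8.0 and held 4 h at 40 °C. Intact prodrug separated by reverse-phase HPLC. 260 nm peak area after incubation compared with untreated prodrug, giving % remaining.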

[4] = Stability in pH 4 aqueous buffer assessed as parent compound remaining at 200 uM measured after 4 hrs by UV spectrophotometry; format: physicochemical; settings: read-out: Stabilty; method in brief: as §1
Hepatitis C virus [5] = assay: Antiviral activity against HCV infected in human Huh-7 cells assessed as reduction in viral replication at 25 to 1000 nM measured after 48 hrs in presence of deoxycytidine by luciferase reporter gene assay; format: functional, organism-based; settings: Hepacivirus hominis, dose 25-1000 nM
Method in brief: (§2)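 Huh7 cells carrying an HCV luciferase replicon, grown in DMEM with 10% FBS and G418. Cells treated 48 h continuously with compound at 25–1,000 nM, either alone or together with 50 µM cytidine or 2′-deoxycytidine. Luciferase activity read in lysates. Three biological replicates, SD.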

[6] = Cytotoxicity against HEK293 cells assessed as reduction in cell viability measured after 96 hrs by celltiter-glo assay; format: cell-based; settings: human, read-out: TC50
[7] = Cytotoxicity against human MCF7 cells assessed as reduction in cell viability measured after 96 hrs by celltiter-glo assay; format: cell-based; settings: read-out: TC50
[8] = Toxicity in human Huh-7 cells assessed as reduction in cell viability measured after 96 hrs by celltiter-glo assay; format: cell-based; settings: read-out: TC50
Hepatitis C virus [9] = assay: Antiviral activity against HCV infected in human Huh-7 cells assessed as reduction in viral replication at 25 to 1000 nM measured after 48 hrs in presence of cytidine by luciferase reporter gene assay; format: functional, organism-based; settings: Hepacivirus hominis, dose 25-1000 nM; method in brief: as §2
[10] = Ratio of gemcitabine TC50 to test compound TC50 for cytotoxicity against human MCF7 cells assessed as reduction in cell viability; format: cell-based
[11] = Stability in pH 6 aqueous buffer assessed as parent compound remaining at 200 uM measured after 4 hrs by UV spectrophotometry; format: physicochemical; settings: read-out: Stabilty; method in brief: as §1
[12] = Stability in pH 2 aqueous buffer assessed as parent compound remaining at 200 uM measured after 4 hrs by UV spectrophotometry; format: physicochemical; settings: read-out: Stabilty; method in brief: as §1
[13] = Stability in pH 8 aqueous buffer assessed as parent compound remaining at 200 uM measured after 4 hrs by UV spectrophotometry; format: physicochemical; settings: read-out: Stabilty; method in brief: as §1
Hepatitis C virus [14] = assay: Antiviral activity against HCV infected in human Huh-7 cells assessed as reduction in viral replication at 500 nM measured after 48 hrs by luciferase reporter gene assay; format: functional, organism-based; settings: Hepacivirus hominis
Method in brief: (§3)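 Huh7 luciferase replicon cells treated with 500 nM compound or mock for up to 48 h. Cells were lysed at various times and the lysates snap-frozen in liquid nitrogen. All lysates were then assayed for luciferase together.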

HepG2 = assay: Cytotoxicity against human HepG2 cells assessed as reduction in cell viability measured after 96 hrs by celltiter-glo assay; format: functional; settings: read-out: TC50 (the source's name)
Hepatitis C virus [15] = assay: Antiviral activity against HCV infected in human Huh-7 cells assessed as reduction in viral replication at 500 nM measured after 24 to 30 hrs by luciferase reporter gene assay; format: functional, Hepacivirus hominis; design: scale not given: the % may be the effect or the level left; settings: time 24-30 hrs; method in brief: as §3
[16] = Ratio of gemcitabine TC50 to test compound TC50 for cytotoxicity against human BXPC-3 cells assessed as reduction in cell viability; format: cell-based
[17] = Cytotoxicity against human BXPC-3 cells assessed as reduction in cell viability measured after 96 hrs by celltiter-glo assay; format: cell-based; settings: read-out: TC50
[18] = Cytotoxicity against human Huh-7 cells assessed as reduction in cell viability measured after 48 hrs in presence of ENT1 inhibitor NBTI […]; format: cell-based; settings: with NBTI (ENT1 inhibitor; concentration not stated), read-out: TC50
Hepatitis C virus [19] = assay: Ratio of IC50 for antiviral activity against HCV infected in human Huh-7 cells assessed as reduction in viral replication preincubated for 2 hrs followed by replacement with fresh culture medium and measured after 46 hrs by luciferase reporter gene assay to IC50 for antiviral activity against HCV infected in human Huh-7 cells assessed as reduction in viral replication measured after 48 hrs by …; format: functional, Hepacivirus hominis
Hepatitis C virus [20] = assay: Antiviral activity against HCV infected in human Huh-7 cells assessed as reduction in viral replication preincubated for 2 hrs followed by replacement with fresh culture medium and measured after 46 hrs by luciferase reporter gene assay; format: functional, organism-based, Hepacivirus hominis
Method in brief: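 HCV luciferase-replicon Huh7 cells were seeded at 10,000 cells/well and allowed 24 h to attach. Three biological replicates were exposed to graded compound in DMEM/10% FBS/0.5% DMSO for 2 h only, then the medium was replaced with fresh growth medium for 46 h at 37 °C.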

SMILES	CC50 at 48 h [1]	pIC50 (Hepatitis C virus [2])	further results
COc1ccc2cc(C(=O)Nc3ccn([C@@H]4O[C@H](CO)[C@@H](O)C4(F)F)c(=O)n3)ccc2c1	168 µM	7.03	–
O=C(Nc1ccn([C@@H]2O[C@H](CO)[C@@H](O)C2(F)F)c(=O)n1)c1cc(Cl)cc(Cl)c1	110 µM	7.59	remaining at 4 h, 200 µM [3]: 35%; remaining at 4 h, 200 µM [4]: 98.4%; Activity (Hepatitis C virus [5]): inactive; CC50 at 96 h [6]: 1.2 µM; CC50 at 96 h [7]: 0.33 µM; CC50 at 96 h [8]: 4.2 µM; Activity (Hepatitis C virus [9]): inactive; selectivity ratio [10]: ≤ 24; remaining at 4 h, 200 µM [11]: 99.6%; remaining at 4 h, 200 µM [12]: 82%; remaining at 4 h, 200 µM [13]: 35.4%; Activity (Hepatitis C virus [14]): Active; CC50 (HepG2): 0.6 µM; Activity (Hepatitis C virus [15]): 50%
O=C(Nc1ccn([C@@H]2O[C@H](CO)[C@@H](O)C2(F)F)c(=O)n1)c1ccc2c(c1)CCCC2	132 µM	7.07	–
O=C(Nc1ccn([C@@H]2O[C@H](CO)[C@@H](O)C2(F)F)c(=O)n1)c1ccc2cc(Br)ccc2c1	74 µM	6.73	–
COc1cccc(OC)c1C(=O)Nc1ccn([C@@H]2O[C@H](CO)[C@@H](O)C2(F)F)c(=O)n1	4580 µM	6.35	–
O=C(Nc1ccn([C@@H]2O[C@H](CO)[C@@H](O)C2(F)F)c(=O)n1)c1cccc2c1CCCC2	92 µM	6.79	–
O=C(Nc1ccn([C@@H]2O[C@H](CO)[C@@H](O)C2(F)F)c(=O)n1)c1ccc2c(c1)OC(F)(F)O2	188 µM	7.33	–
COC(=O)N[C@H](C(=O)N1CCC[C@H]1c1ncc(-c2ccc(-c3ccc(-c4cnc([C@@H]5CCCN5C(=O)[C@@H](NC(=O)OC)C(C)C)[nH]4)cc3)cc2)[nH]1)C(C)C	–	10.51	–
O=C(Nc1ccn([C@@H]2O[C@H](CO)[C@@H](O)C2(F)F)c(=O)n1)c1c(Br)ccc2c1OCO2	2210 µM	6.47	–
O=C(Nc1ccn([C@@H]2O[C@H](CO)[C@@H](O)C2(F)F)c(=O)n1)c1ccc(Cl)cc1Cl	> 100 µM	7.11	–
O=C(Nc1ccn([C@@H]2O[C@H](CO)[C@@H](O)C2(F)F)c(=O)n1)c1ccc2c(c1)OCCO2	855 µM	6.90	remaining at 4 h, 200 µM [3]: 71%; remaining at 4 h, 200 µM [4]: 100%; selectivity ratio [16]: ≤ 620; CC50 at 96 h [17]: 1.2 µM; CC50 at 96 h [6]: 5.6 µM; CC50 at 96 h [7]: 1.4 µM; CC50 at 96 h [8]: 3.3 µM; selectivity ratio [10]: ≤ 24; remaining at 4 h, 200 µM [11]: 100%; remaining at 4 h, 200 µM [12]: 100%; remaining at 4 h, 200 µM [13]: 100%; CC50 (HepG2): 1.1 µM
O=C(Nc1ccn([C@@H]2O[C@H](CO)[C@@H](O)C2(F)F)c(=O)n1)c1ccc2c(c1)CCO2	954 µM	6.84	–
Cc1ccc(C(=O)Nc2ccn([C@@H]3O[C@H](CO)[C@@H](O)C3(F)F)c(=O)n2)cc1	329 µM	7.37	CC50 at 48 h [18]: 240 µM
O=C(Nc1ccn([C@@H]2O[C@H](CO)[C@@H](O)C2(F)F)c(=O)n1)C1Cc2ccccc2C1	> 500 µM	8.00	–
CC1(C)Cc2ccc(C(=O)Nc3ccn([C@@H]4O[C@H](CO)[C@@H](O)C4(F)F)c(=O)n3)cc2O1	1160 µM	6.75	–
COc1ccc(C(=O)Nc2ccn([C@@H]3O[C@H](CO)[C@@H](O)C3(F)F)c(=O)n2)cc1	572 µM	7.22	–
Cc1cc2c(cc1C(=O)Nc1ccn([C@@H]3O[C@H](CO)[C@@H](O)C3(F)F)c(=O)n1)OCCO2	626 µM	5.77	–
COc1c(Cl)cc(C(=O)Nc2ccn([C@@H]3O[C@H](CO)[C@@H](O)C3(F)F)c(=O)n2)cc1Cl	> 100 µM	7.71	–
O=C(Nc1ccn([C@@H]2O[C@H](CO)[C@@H](O)C2(F)F)c(=O)n1)c1ccc2ccccc2c1	125 µM	6.90	–
CCc1ccc(C(=O)Nc2ccn([C@@H]3O[C@H](CO)[C@@H](O)C3(F)F)c(=O)n2)cc1	490 µM	7.23	CC50 at 48 h [18]: 360 µM
O=C(Nc1ccn([C@@H]2O[C@H](CO)[C@@H](O)C2(F)F)c(=O)n1)c1cc2c(cc1[N+](=O)[O-])OCO2	> 500 µM	7.33	–
O=C(Nc1ccn([C@@H]2O[C@H](CO)[C@@H](O)C2(F)F)c(=O)n1)c1ccc2c(c1)CCC2	378 µM	7.23	–
O=C(Nc1ccn([C@@H]2O[C@H](CO)[C@@H](O)C2(F)F)c(=O)n1)c1ccc2c(c1)OCCCO2	881 µM	7.04	–
O=C(Nc1ccn([C@@H]2O[C@H](CO)[C@@H](O)C2(F)F)c(=O)n1)c1ccc2c(c1)C(=O)c1ccccc1C2=O	249 µM	7.89	–
O=C(Nc1ccn([C@@H]2O[C@H](CO)[C@@H](O)C2(F)F)c(=O)n1)c1ccc(Cl)c(Cl)c1	> 100 µM	7.76	–
COc1cc(OC)cc(C(=O)Nc2ccn([C@@H]3O[C@H](CO)[C@@H](O)C3(F)F)c(=O)n2)c1	962 µM	7.13	Activity (Hepatitis C virus [5]): inactive; CC50 at 96 h [6]: 4 µM; CC50 at 96 h [7]: 1.6 µM; CC50 at 96 h [8]: 18.5 µM; Activity (Hepatitis C virus [9]): inactive; selectivity ratio [10]: ≤ 24; CC50 (HepG2): 3 µM
O=C(Nc1ccn([C@@H]2O[C@H](CO)[C@@H](O)C2(F)F)c(=O)n1)c1ccc2c(c1)OCO2	470 µM	7.22	remaining at 4 h, 200 µM [3]: 64%; remaining at 4 h, 200 µM [4]: 100%; selectivity ratio [16]: ≤ 620; CC50 at 96 h [17]: 0.72 µM; Ratio IC50 (Hepatitis C virus [19]): 51; CC50 at 96 h [6]: 4.1 µM; CC50 at 48 h [18]: 440 µM; CC50 at 96 h [7]: 1.2 µM; CC50 at 96 h [8]: 7 µM; selectivity ratio [10]: ≤ 24; remaining at 4 h, 200 µM [11]: 100%; pIC50 (Hepatitis C virus [20]): 5.51; remaining at 4 h, 200 µM [12]: 100%; remaining at 4 h, 200 µM [13]: 92%; CC50 (HepG2): 2.8 µM
O=C(Nc1ccn([C@@H]2O[C@H](CO)[C@@H](O)C2(F)F)c(=O)n1)c1ccc(Cl)cc1	138 µM	7.42	–
